Assay results: ChEMBL document CHEMBL1128185, “New orally active serine protease inhibitors: structural requirements for their good oral activity” (J Med Chem, 1995)

How the values were obtained:
[1] = The half-life period in vitro in rat small Intestine Homogenate; type: ADME
Method in brief: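 Small intestine from rats fasted 20 h, saline-washed, homogenized in 8 vol 1/10 M sodium phosphate pH 7.4, spun at 600g for 15 min; supernatant (1.0 mL) given 10 µL drug (5 mg/mL in 80% aqueous acetonitrile), 37 °C, 60 min. Aliquots quenched at intervals with acetonitrile containing internal standard and analyzed by HPLC. Half-life (min), mean of two experiments.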

[2] = The half-life period in vitro in plasma; type: ADME, cell-free
Method in brief: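 Rat plasma (1.0 mL) spiked with 5 µL of drug dissolved at 2 mg/mL in 80% aqueous acetonitrile, incubated at 37 °C for 60 min. Parent drug and products followed by ion-paired HPLC with internal standard; metabolites identified by retention times of synthesized authentic samples. Stability expressed as half-life (min), mean of two separate experiments.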

| Structure (SMILES) | half-life [1] [min] | half-life [2] [min] |
| --- | --- | --- |
| C/C(=C\c1ccc(C(=O)Oc2ccc(C(=N)N)cc2)cc1)C(=O)N(CC(=O)O)C1CCCCC1 | 49 | > 60 |
| CCOC(=O)CN(C(=O)/C(C)=C/c1ccc(C(=O)Oc2ccc(C(=N)N)cc2)cc1)C1CCCCC1 | > 60 | < 5 |
| C/C(=C\c1ccc(C(=O)Oc2ccc(C(=N)N)cc2)cc1)C(=O)N(CC(=O)O)C1CCCC1 | 42 | 23 |
| CCOC(=O)C(C(=O)OCC)N(CCCC(=O)O)C(=O)/C(C)=C/c1ccc(C(=O)Oc2ccc(C(=N)N)cc2)cc1 |  | 29 |
| C/C(=C\c1ccc(C(=O)Oc2ccc(C(=N)N)cc2)cc1)C(=O)N(CC(=O)O)Cc1ccccc1 | 50 | > 60 |
| CCOC(=O)CCCN(C(=O)/C(C)=C/c1ccc(C(=O)Oc2ccc(C(=N)N)cc2)cc1)C(C(=O)OCC)C(=O)OCC |  | < 1 |
| C/C(=C\c1ccc(C(=O)Oc2ccc(C(=N)N)cc2)cc1)C(=O)N(CCO)Cc1ccccc1 | 41 | < 5 |
| CCOC(=O)CN(Cc1ccccc1)C(=O)/C(C)=C/c1ccc(C(=O)Oc2ccc(C(=N)N)cc2)cc1 | 44 | < 1 |
| CCOC(=O)CCCN(C(=O)/C(C)=C/c1ccc(C(=O)Oc2ccc(C(=N)N)cc2)cc1)C(C(=O)O)C(=O)OCC (stereo not given) |  | 14 |

Other lines, results leading:

| half-life [1] [min] | half-life [2] [min] | Structure (SMILES) |
| --- | --- | --- |
| > 60 | 47 | C=CCN(CCC(=O)O)C(=O)/C(C)=C/c1ccc(C(=O)Oc2ccc(C(=N)N)cc2)cc1 |
| > 60 | < 5 | CCOC(=O)CN(C(=O)/C(C)=C/c1ccc(C(=O)Oc2ccc(C(=N)N)cc2)cc1)C1CCCC1 |
| 55 | > 60 | C=CCN(CCCC(=O)O)C(=O)/C(C)=C/c1ccc(C(=O)Oc2ccc(C(=N)N)cc2)cc1 |
| > 60 | 60 | CCN(CC(=O)O)C(=O)/C(C)=C/c1ccc(C(=O)Oc2ccc(C(=N)N)cc2)cc1 |
|  | < 1 | C=CCN(CCC(=O)OCC)C(=O)/C(C)=C/c1ccc(C(=O)Oc2ccc(C(=N)N)cc2)cc1 |
|  | < 1 | C=CCN(CCCC(=O)OCC)C(=O)/C(C)=C/c1ccc(C(=O)Oc2ccc(C(=N)N)cc2)cc1 |
